The source made the active and inactive calls. The rule behind the calls is not given here.
Tests used:
[1] = system: SNU-638; assay: Cytotoxicity against human SNU638 cells after 72 hrs by SRB assay; format: functional, cell-based; conditions: SNU-638, 72 h
Summary of the method: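 SRB growth assay: 5 × 10^3 cells/well exposed to a concentration series for 72 h; fixed in 10% TCA 30 min at 4 °C, stained with 0.4% SRB in 1% acetic acid 30 min, dye dissolved in 10 mM Tris pH 10.0, absorbance at 515 nm. Viability relative to vehicle control; IC50 by non-linear regression; at least three experiments. A549-Pa is a paclitaxel-resistant A549 subline.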

[2] = system: A549; assay: Cell cycle arrest in human A549 cells assessed as accumulation at G0/G1 phase at 100 nM after 24 hrs by flow cytometry (reference value: 62.38 %); format: functional
[3] = system: A549; assay: Antitumor activity against paclitaxel-resistant human A549 cells xenografted in athymic nu/nu BALB/c mouse assessed as inhibition of tumor growth at 10 mg/kg, ip administered 35 days post-implantation 3 times a week relative to control; format: functional; conditions: 840 h, route intraperitoneal, read-out: TGI
Summary of the method: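 Female athymic BALB/c nu/nu mice, six weeks old; 2 × 10^6 A549 or A549-Pa cells in 0.1 mL RPMI injected s.c. into right flank on day 0. Dosing began at 95–100 mm3 tumour volume: drug in 1% cremophore in PBS given i.p. three times weekly; controls got vehicle; five mice/group. Tumour volume tracked every 3–5 days; tumours excised and weighed at end; sections immunostained for Ki-67.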

[4] = molecular target: T1, ATP-dependent translocase ABCB1 (Homo sapiens, UniProt P08183); assay: Inhibition of P-gp activity in human paclitaxel-resistant A549 cells assessed as rhodamine 123 accumulation at 200 nM after 72 hrs by FACS analysis (reference value: 14.4 %); format: cell-based; parameters: scale not given: the % may be the effect or the level left; conditions: a549, 72 h, 0.2 µM
[5] = molecular target: T1, ATP-dependent translocase ABCB1; assay: Inhibition of P-gp activity in human paclitaxel-resistant A549 cells potentiation of 5 uM gefitinib-induced cytotoxicity at 0.1 uM by SRB assay; format: cell-based; conditions: a549, 0.1 µM
Summary of the method: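 A549-Pa cells plated at 5 × 10^4 cells/well and co-treated for 48 h with the compound (0–200 nM) plus paclitaxel or gefitinib; growth inhibition by SRB assay. Combination index computed at the 50% inhibition level as CI = D1/(Dx)1 + D2/(Dx)2, comparing combined versus single-agent concentrations.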

[6] = system: A549; assay: Inhibition of AKT/c-myc signaling in human A549 cells assessed as reduction in phospho-Rb level at 50 to 400 nM after 24 hrs by Western blot analysis; format: cell-based
Summary of the method: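 A549 cells plated at 3 × 10^5 per 60 mm dish, grown 24 h, then exposed to a concentration series for 24 h. Lysed in boiling SDS sample buffer with NaF and orthovanadate; protein by BCA; 25–50 µg run on 8–15% SDS-PAGE, transferred to PVDF, blocked in 5% milk/PBST, primary antibodies overnight at 4 °C, secondary 1–2 h, ECL detection.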

[7] = system: A549; assay: Cell cycle arrest in human A549 cells assessed as accumulation at sub-G1 phase at 100 nM after 24 hrs by flow cytometry (reference value: 1.40 %); format: functional
[8] = system: A549; assay: Cell cycle arrest in human A549 cells assessed as accumulation at sub-G1 phase at 50 nM after 24 hrs by flow cytometry (reference value: 1.40 %); format: functional
[9] = system: A549; assay: Cell cycle arrest in human A549 cells assessed as accumulation at G0/G1 phase at 200 nM after 24 hrs by flow cytometry (reference value: 62.38 %); format: functional

T1 sequence (P08183 whole entry): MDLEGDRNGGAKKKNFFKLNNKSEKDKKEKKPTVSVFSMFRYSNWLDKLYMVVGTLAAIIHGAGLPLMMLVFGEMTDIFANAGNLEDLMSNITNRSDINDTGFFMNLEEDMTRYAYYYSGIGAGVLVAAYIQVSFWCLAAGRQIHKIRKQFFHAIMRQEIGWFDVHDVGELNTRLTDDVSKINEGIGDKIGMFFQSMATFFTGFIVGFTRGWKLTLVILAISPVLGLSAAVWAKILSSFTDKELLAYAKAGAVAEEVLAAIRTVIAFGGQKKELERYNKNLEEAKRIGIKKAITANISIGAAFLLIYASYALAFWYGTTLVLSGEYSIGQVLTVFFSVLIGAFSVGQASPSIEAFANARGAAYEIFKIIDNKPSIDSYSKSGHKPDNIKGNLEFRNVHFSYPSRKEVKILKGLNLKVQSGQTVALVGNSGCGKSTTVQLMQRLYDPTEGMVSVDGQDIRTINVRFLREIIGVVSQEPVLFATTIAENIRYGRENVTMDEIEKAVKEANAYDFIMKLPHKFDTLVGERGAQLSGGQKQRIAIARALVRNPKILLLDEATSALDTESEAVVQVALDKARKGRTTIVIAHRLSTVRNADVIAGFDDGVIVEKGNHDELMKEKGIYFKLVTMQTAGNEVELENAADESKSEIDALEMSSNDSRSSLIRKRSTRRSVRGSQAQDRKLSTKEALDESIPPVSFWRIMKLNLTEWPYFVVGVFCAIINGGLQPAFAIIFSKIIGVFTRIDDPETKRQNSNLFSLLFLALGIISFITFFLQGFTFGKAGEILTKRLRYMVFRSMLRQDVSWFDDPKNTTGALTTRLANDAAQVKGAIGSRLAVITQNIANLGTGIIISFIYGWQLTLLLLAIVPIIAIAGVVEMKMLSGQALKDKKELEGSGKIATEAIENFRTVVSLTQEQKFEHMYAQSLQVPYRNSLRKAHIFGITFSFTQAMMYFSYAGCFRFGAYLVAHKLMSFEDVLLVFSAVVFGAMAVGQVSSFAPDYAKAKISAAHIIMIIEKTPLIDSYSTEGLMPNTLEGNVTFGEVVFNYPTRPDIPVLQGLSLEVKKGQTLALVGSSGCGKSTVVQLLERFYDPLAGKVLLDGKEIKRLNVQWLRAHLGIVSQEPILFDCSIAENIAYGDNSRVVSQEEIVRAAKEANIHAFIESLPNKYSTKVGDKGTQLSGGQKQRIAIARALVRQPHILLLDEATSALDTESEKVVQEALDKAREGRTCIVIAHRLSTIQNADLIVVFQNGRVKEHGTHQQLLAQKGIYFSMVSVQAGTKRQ

Activity [4]: 37.1%
Compound: COc1ccc2c3c(c4cc(OC)c(OC)cc4c2c1)C[C@@]1(CO)CCCN1C3
IC50 [1]: 80 nM
Activity [2]: 68.38%
inhibition in vivo at 10 mg/kg [3]: 54.8%
fractional inhibitory concentration index (FICI) [5]: 0.523
inhibition [6]: Active
Activity [7]: 2.31%
Activity [8]: 1.13%
Activity [9]: 69.43%

— ChEMBL document CHEMBL2346587, “Design, synthesis, and evaluation of a water-soluble antofine analogue with high antiproliferative and antitumor activity” (Bioorg Med Chem, 2013)
